Test results reported in publication PMC6606825 (Journal of Ginseng Research, 2018).

Test: Pharmacokinetics of CK and its metabolite 20
Format: in vivo, healthy Chinese volunteers
How it was run: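 Healthy adults given one oral tablet dose fasting (overnight, or 10 h in a crossover food-effect arm); 30 subjects from the 100/200/400 mg groups were pooled with 24 from 200 mg fasting periods. Plasma was stored at −70°C, extracted with MTBE plus internal standards and assayed by LC-MS/MS. Cmax was observed and AUClast calculated by linear trapezoid, each divided by dose. The metabolite/parent ratio was also calculated. Genotyping used Sequenom MassARRAY, and log-transformed values were compared by one-way ANOVA.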

[1] = ABCC4 rs1151471 CC, n = 2, mean (SD)
[2] = ABCC4 rs2274406 TT (first line), mean (SD)
[3] = ABCC4 rs2274406 TT (third line), mean (SD)
[4] = ABCG2 rs2054576 AA (first line), mean (SD)
[5] = ABCG2 rs2054576 AA (third line), mean (SD)

dose-normalized exposure among the groups (100, 200, 400 mg single-dose groups and food-effect trial, fasting): not significantly different
CK AUClast/D (ABCB1 rs1045642 AA, mean (SD)): 28.81 (11.93)
CK Cmax/D (ABCB1 rs1045642 AA, mean (SD)): 4.03 (1.47)
CK AUClast/D (ABCB1 rs1045642 AG, mean (SD)): 27.71 (15.58)
CK Cmax/D (ABCB1 rs1045642 AG, mean (SD)): 3.50 (1.91)
CK AUClast/D (ABCB1 rs1045642 GG, mean (SD)): 31.19 (22.91)
CK Cmax/D (ABCB1 rs1045642 GG, mean (SD)): 4.13 (2.82)
CK AUClast/D (ABCB1 rs1128503 AA, mean (SD)): 28.07 (15.30)
CK Cmax/D (ABCB1 rs1128503 AA, mean (SD)): 3.67 (1.80)
CK AUClast/D (ABCB1 rs1128503 AG, mean (SD)): 28.43 (20.03)
CK Cmax/D (ABCB1 rs1128503 AG, mean (SD)): 3.66 (2.34)
CK AUClast/D (ABCB1 rs1128503 GG, mean (SD)): 33.81 (17.43)
CK Cmax/D (ABCB1 rs1128503 GG, mean (SD)): 4.67 (3.44)
CK AUClast/D (ABCB1 rs2032582 AA, mean (SD)): 26.68 (12.71)
CK Cmax/D (ABCB1 rs2032582 AA, mean (SD)): 3.81 (2.02)
CK AUClast/D (ABCB1 rs2032582 CA, mean (SD)): 27.47 (15.11)
CK Cmax/D (ABCB1 rs2032582 CA, mean (SD)): 3.46 (1.72)
CK AUClast/D (ABCB1 rs2032582 CC, mean (SD)): 33.69 (25.60)
CK Cmax/D (ABCB1 rs2032582 CC, mean (SD)): 4.42 (3.14)
CK AUClast/D (ABCC2 rs717620 CC, mean (SD)): 31.60 (19.89)
CK Cmax/D (ABCC2 rs717620 CC, mean (SD)): 3.98 (2.30)
CK AUClast/D (ABCC2 rs717620 CT, mean (SD)): 25.18 (13.50)
CK Cmax/D (ABCC2 rs717620 CT, mean (SD)): 3.48 (2.01)
CK AUClast/D (ABCC2 rs2273697 GA, mean (SD)): 35.66 (26.59)
CK Cmax/D (ABCC2 rs2273697 GA, mean (SD)): 4.74 (3.23)
CK AUClast/D (ABCC2 rs2273697 GG, mean (SD)): 25.98 (12.06)
CK Cmax/D (ABCC2 rs2273697 GG, mean (SD)): 3.35 (1.44)
CK AUClast/D (ABCC2 rs2756109 GG, mean (SD)): 27.59 (12.16)
CK AUClast/D (ABCC2 rs3740066 CC, mean (SD)): 32.09 (20.46)
CK Cmax/D (ABCC2 rs3740066 CC, mean (SD)): 4.02 (2.37)
CK Cmax/D (ABCC2 rs3740066 CT, mean (SD)): 3.3 (1.87)
CK AUClast/D (ABCC2 rs3740066 TT, n = 1): 55.95 (—)
CK Cmax/D (ABCC2 rs3740066 TT, n = 1): 6.24 (—)
CK AUClast/D (ABCC3 rs4148416 CC, mean (SD)): 29.20 (18.77)
CK Cmax/D (ABCC3 rs4148416 CC, mean (SD)): 3.72 (2.07)
CK AUClast/D (ABCC3 rs4148416 CT, mean (SD)): 27.15 (14.29)
CK Cmax/D (ABCC3 rs4148416 CT, mean (SD)): 3.78 (2.53)
CK AUClast/D (ABCC3 rs4793665 CT, mean (SD)): 29.14 (12.55)
CK Cmax/D (ABCC3 rs4793665 CT, mean (SD)): 4.04 (2.17)
CK AUClast/D (ABCC3 rs4793665 TT, mean (SD)): 28.53 (18.94)
CK Cmax/D (ABCC3 rs4793665 TT, mean (SD)): 3.65 (2.19)
CK AUClast/D (ABCC3 rs12051822 GA, mean (SD)): 23.66 (11.90)
CK Cmax/D (ABCC3 rs12051822 GA, mean (SD)): 3.09 (1.13)
CK AUClast/D (ABCC3 rs12051822 GG, mean (SD)): 30.37 (18.95)
CK Cmax/D (ABCC3 rs12051822 GG, mean (SD)): 3.96 (2.39)
CK AUClast/D [1]: 13.68 (2.21)
CK Cmax/D [1]: 2.08 (0.39)
CK AUClast/D (ABCC4 rs1151471 TC, mean (SD)): 24.64 (13.71)
CK Cmax/D (ABCC4 rs1151471 TC, mean (SD)): 3.32 (2.06)
CK AUClast/D (ABCC4 rs1151471 TT, mean (SD)): 32.65 (19.80)
CK Cmax/D (ABCC4 rs1151471 TT, mean (SD)): 4.16 (2.32)
CK AUClast/D (ABCC4 rs1189437 GG, n = 1): 12.12 (−)
CK Cmax/D (ABCC4 rs1189437 GG, n = 1): 1.80 (−)
CK AUClast/D (ABCC4 rs1189437 GT, mean (SD)): 20.77 (9.40)
CK Cmax/D (ABCC4 rs1189437 GT, mean (SD)): 2.74 (1.29)
CK AUClast/D (ABCC4 rs1189437 TT, mean (SD)): 31.84 (19.14)
CK Cmax/D (ABCC4 rs1189437 TT, mean (SD)): 4.06 (2.19)
CK AUClast/D (ABCC4 rs1751034 TC, mean (SD)): 18.58 (7.25)
CK Cmax/D (ABCC4 rs1751034 TC, mean (SD)): 2.45 (0.95)
CK AUClast/D (ABCC4 rs1751034 TT, mean (SD)): 32.53 (18.96)
CK Cmax/D (ABCC4 rs1751034 TT, mean (SD)): 4.23 (2.32)
CK AUClast/D (ABCC4 rs2274406 CT, mean (SD)): 28.24 (19.96)
CK Cmax/D (ABCC4 rs2274406 CT, mean (SD)): 3.68 (2.42)
CK AUClast/D [2]: 33.40 (14.80)
CK Cmax/D [2]: 4.70 (2.25)
CK AUClast/D [3]: 26.57 (13.77)
CK Cmax/D [3]: 3.25 (1.32)
CK AUClast/D (ABCC4 rs2274407 CA, mean (SD)): 28.22 (13.76)
CK Cmax/D (ABCC4 rs2274407 CA, mean (SD)): 3.43 (1.35)
CK AUClast/D (ABCC4 rs2274407 CC, mean (SD)): 28.81 (18.82)
CK Cmax/D (ABCC4 rs2274407 CC, mean (SD)): 3.84 (2.38)
CK AUClast/D (ABCC4 rs4148546 AA, mean (SD)): 26.51 (15.61)
CK Cmax/D (ABCC4 rs4148546 AA, mean (SD)): 3.43 (1.93)
CK Cmax/D (ABCC4 rs4148546 GA, mean (SD)): 3.49 (1.91)
CK AUClast/D (ABCC4 rs4148546 GG, mean (SD)): 39.82 (26.88)
CK Cmax/D (ABCC4 rs4148546 GG, mean (SD)): 4.87 (2.88)
CK AUClast/D (ABCC4 rs11568658 CC, mean (SD)): 28.31 (19.56)
CK AUClast/D [4]: 25.61 (12.77)
CK Cmax/D [4]: 3.31 (1.53)
CK AUClast/D [5]: 25.70 (13.01)
CK Cmax/D [5]: 3.29 (1.35)
CK AUClast/D (ABCG2 rs2054576 GA, mean (SD)): 32.78 (22.38)
CK Cmax/D (ABCG2 rs2054576 GA, mean (SD)): 4.31 (2.78)
CK AUClast/D (ABCG2 rs2231142 GG, mean (SD)): 27.45 (13.31)
CK Cmax/D (ABCG2 rs2231142 GG, mean (SD)): 3.51 (1.56)
CK AUClast/D (ABCG2 rs2231142 GT, mean (SD)): 31.50 (23.56)
CK Cmax/D (ABCG2 rs2231142 GT, mean (SD)): 3.89 (2.60)
CK AUClast/D (ABCG2 rs2231142 TT, mean (SD)): 25.70 (13.01)
CK Cmax/D (ABCG2 rs2231142 TT, mean (SD)): 3.29 (1.35)
CK AUClast/D (ABCG2 rs2231148 AA, mean (SD)): 35.54 (21.89)
CK Cmax/D (ABCG2 rs2231148 AA, mean (SD)): 4.43 (2.92)
CK AUClast/D (ABCG2 rs2231148 AT, mean (SD)): 39.28 (26.36)
CK Cmax/D (ABCG2 rs2231148 AT, mean (SD)): 4.87 (3.24)
CK AUClast/D (ABCG2 rs2231148 TT, mean (SD)): 23.05 (8.91)
CK Cmax/D (ABCG2 rs2231148 TT, mean (SD)): 3.09 (1.18)
CK AUClast/D (ABCG2 rs2725248 AA, mean (SD)): 26.94 (18.76)
CK Cmax/D (ABCG2 rs2725248 AA, mean (SD)): 3.68 (2.42)
CK AUClast/D (ABCG2 rs2725248 CA, mean (SD)): 31.91 (15.94)
CK Cmax/D (ABCG2 rs2725248 CA, mean (SD)): 3.96 (1.89)
CK AUClast/D (ABCG2 rs2725248 CC, mean (SD)): 40.01 (16.71)
SMILES: CC(C)=CCC[C@](C)(O[C@@H]1O[C@H](CO)[C@@H](O)[C@H](O)[C@H]1O)[C@H]1CC[C@]2(C)[C@@H]1[C@H](O)C[C@@H]1[C@@]3(C)CC[C@H](O)C(C)(C)[C@@H]3CC[C@]12C [Ginsenoside compound K, 20-O-beta-D-glucopyranosyl-20(S)-protopanaxadiol]
